Assay results taken from ChEMBL document CHEMBL3596093, “Synthesis and antimicrobial evaluation of 5-aryl-1,2,4-triazole-3-thione derivatives containing a rhodanine moiety” (2015).
Values after ≈ are worked out from the molar mass of the structure shown.

Columns and labels:
[1] = system: Pseudomonas aeruginosa; assay: Antibacterial activity against Pseudomonas aeruginosa 2004 after 24 hrs by two-fold serial dilution method; assay type: functional; details: Pseudomonas aeruginosa, 2004, 24 h
Method in brief: (§1)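 Strains grown to mid-log phase in Mueller-Hinton broth, then diluted 1000-fold in the same broth to about 10^5 CFU/mL. Compounds were made up as DMSO stocks and two-fold serially diluted from a final top concentration of 64 µg/mL. Incubation was 37 °C for 24 h. Growth was read as absorbance at 630 nm on a microplate reader. MIC assays were run in triplicate.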

[2] = system: Escherichia coli; assay: Antibacterial activity against Escherichia coli KCTC 1924 after 24 hrs by two-fold serial dilution method; assay type: functional; details: KCTC 1924, 24 h; method in brief: as §1
[3] = system: Staphylococcus aureus; assay: Bactericidal activity against methicillin-resistant Staphylococcus aureus CCARM 3167 after 24 hrs by agar plate method; assay type: functional; details: CCARM 3167, 24 h
Method in brief: (§2)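 5 µL from each well without visible growth plated on fresh Mueller-Hinton agar, then 37 °C for a further 24 h. MBC is the lowest concentration giving no visible colonies. Run in triplicate.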

[4] = system: Staphylococcus aureus; assay: Antibacterial activity against Staphylococcus aureus KCTC 209 after 24 hrs by two-fold serial dilution method; assay type: functional; details: KCTC 209, 24 h; method in brief: as §1
[5] = system: Escherichia coli; assay: Bactericidal activity against Escherichia coli KCTC 1924 after 24 hrs by agar plate method; assay type: functional; details: KCTC 1924, 24 h
Method in brief: (§3)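 Samples of 5 µL from MIC wells with no visible growth were plated onto fresh Mueller-Hinton agar and incubated a further 24 h at 37 °C. MBC is the lowest concentration giving no visible colony growth on the agar. Assays were run in triplicate.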

[6] = system: Staphylococcus aureus; assay: Antibacterial activity against Staphylococcus aureus KCTC 503 after 24 hrs by two-fold serial dilution method; assay type: functional; details: KCTC 503, 24 h; method in brief: as §1
[7] = system: Staphylococcus aureus; assay: Bactericidal activity against quinolone-resistant Staphylococcus aureus CCARM 3505 after 24 hrs by agar plate method; assay type: functional; details: CCARM 3505, 24 h; method in brief: as §2
[8] = system: Staphylococcus aureus; assay: Bactericidal activity against Staphylococcus aureus RN4220 after 24 hrs by agar plate method; assay type: functional; details: RN4220, 24 h; method in brief: as §3
[9] = system: Staphylococcus aureus; assay: Antibacterial activity against quinolone-resistant Staphylococcus aureus CCARM 3505 after 24 hrs by two-fold serial dilution method; assay type: functional; details: CCARM 3505, 24 h
Method in brief: (§4)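 Broth microdilution MIC. Bacteria grown to mid-log phase in Mueller-Hinton broth, diluted 1000-fold, about 10^5 CFU/mL. Compounds from DMSO stocks, two-fold serial dilution from a final 64 µg/mL. Incubation at 37 °C for 24 h. Growth read as absorbance at 630 nm on a microplate reader. Run in triplicate.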

[10] = system: Staphylococcus aureus; assay: Bactericidal activity against quinolone-resistant Staphylococcus aureus CCARM 3519 after 24 hrs by agar plate method; assay type: functional; details: CCARM 3519, 24 h; method in brief: as §2
[11] = system: Staphylococcus aureus; assay: Antibacterial activity against Staphylococcus aureus RN4220 after 24 hrs by two-fold serial dilution method; assay type: functional; details: RN4220, 24 h; method in brief: as §4
[12] = system: Streptococcus mutans; assay: Bactericidal activity against Streptococcus mutans 3065 after 24 hrs by agar plate method; assay type: functional; details: Streptococcus mutans, 3065, 24 h; method in brief: as §3
[13] = system: Escherichia coli; assay: Antibacterial activity against Escherichia coli CCARM 1356 after 24 hrs by two-fold serial dilution method; assay type: functional; details: CCARM 1356, 24 h; method in brief: as §1
[14] = system: Streptococcus mutans; assay: Antibacterial activity against Streptococcus mutans 3065 after 24 hrs by two-fold serial dilution method; assay type: functional; details: Streptococcus mutans, 3065, 24 h; method in brief: as §1
[15] = system: Staphylococcus aureus; assay: Antibacterial activity against quinolone-resistant Staphylococcus aureus CCARM 3519 after 24 hrs by two-fold serial dilution method; assay type: functional; details: CCARM 3519, 24 h; method in brief: as §4
[16] = system: Pseudomonas aeruginosa; assay: Antibacterial activity against Pseudomonas aeruginosa 2742 after 24 hrs by two-fold serial dilution method; assay type: functional; details: Pseudomonas aeruginosa, 2742, 24 h; method in brief: as §1
[17] = system: Staphylococcus aureus; assay: Bactericidal activity against methicillin-resistant Staphylococcus aureus CCARM 3506 after 24 hrs by agar plate method; assay type: functional; details: CCARM 3506, 24 h; method in brief: as §2
[18] = system: Staphylococcus aureus; assay: Antibacterial activity against methicillin-resistant Staphylococcus aureus CCARM 3506 after 24 hrs by two-fold serial dilution method; assay type: functional; details: CCARM 3506, 24 h; method in brief: as §4
[19] = system: Staphylococcus aureus; assay: Ratio of MBC to MIC for Staphylococcus aureus KCTC 503; assay type: functional
Method in brief: (§5)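 The ratio divides MBC by MIC for the same strain. MIC comes from two-fold broth microdilution in Mueller-Hinton broth (about 10^5 CFU/mL, 37 °C, 24 h, absorbance at 630 nm). MBC comes from subculturing 5 µL from clear wells onto Mueller-Hinton agar for another 24 h at 37 °C, taken as the lowest concentration with no colonies.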

[20] = system: Candida albicans; assay: Antifungal activity against Candida albicans 7535 after 24 hrs by two-fold serial dilution method; assay type: functional; details: Candida albicans, 7535, 24 h
[21] = system: Staphylococcus aureus; assay: Antibacterial activity against methicillin-resistant Staphylococcus aureus CCARM 3167 after 24 hrs by two-fold serial dilution method; assay type: functional; details: CCARM 3167, 24 h; method in brief: as §4
[22] = system: Salmonella typhimurium; assay: Antibacterial activity against Salmonella typhimurium 2421 after 24 hrs by two-fold serial dilution method; assay type: functional, Salmonella enterica subsp. enterica serovar Typhimurium; details: Salmonella enterica, 2421, 24 h; method in brief: as §1
[23] = system: Escherichia coli; assay: Ratio of MBC to MIC for Escherichia coli KCTC 1924; assay type: functional; method in brief: as §5
[24] = system: Staphylococcus aureus; assay: Bactericidal activity against Staphylococcus aureus KCTC 503 after 24 hrs by agar plate method; assay type: functional; details: KCTC 503, 24 h; method in brief: as §2
[25] = system: Staphylococcus aureus; assay: Bactericidal activity against Staphylococcus aureus KCTC 209 after 24 hrs by agar plate method; assay type: functional; details: KCTC 209, 24 h; method in brief: as §3

O=C(O)[C@H](Cc1ccccc1)N1C(=O)/C(=C/c2ccc(/C=N/n3c(-c4cccc(Br)c4)n[nH]c3=S)cc2)SC1=S
MIC [1]: > 128 µg/mL
MIC [2]: 64 µg/mL (≈ 98.4 µM)
MBC [3]: 128 µg/mL (≈ 197 µM)
MIC [4]: > 64 µg/mL
MBC [5]: 64 µg/mL (≈ 98.4 µM)
MIC [6]: 64 µg/mL (≈ 98.4 µM)
MBC [7]: 128 µg/mL (≈ 197 µM)
MBC [8]: 256 µg/mL (≈ 393 µM)
MIC [9]: 16 µg/mL (≈ 24.6 µM)
MBC [10]: 256 µg/mL (≈ 393 µM)
MIC [11]: 32 µg/mL (≈ 49.2 µM)
MBC [12]: > 128 µg/mL
MIC [13]: > 128 µg/mL
MIC [14]: 64 µg/mL (≈ 98.4 µM)
MIC [15]: 32 µg/mL (≈ 49.2 µM)
MIC [16]: > 128 µg/mL
MBC [17]: 64 µg/mL (≈ 98.4 µM)
MIC [18]: 16 µg/mL (≈ 24.6 µM)
Ratio [19]: <=4
MIC [20]: > 64 µg/mL
MIC [21]: 32 µg/mL (≈ 49.2 µM)
MIC [22]: > 128 µg/mL
Ratio [23]: <=4
MBC [24]: 128 µg/mL (≈ 197 µM)

O=C(O)CN1C(=O)/C(=C/c2ccc(/C=N/n3c(-c4ccccc4Br)n[nH]c3=S)cc2)SC1=S
MIC [1]: > 128 µg/mL
MIC [2]: 64 µg/mL (≈ 114 µM)
MBC [3]: 256 µg/mL (≈ 457 µM)
MIC [4]: > 64 µg/mL
MBC [5]: 256 µg/mL (≈ 457 µM)
MIC [6]: > 64 µg/mL
MBC [8]: > 256 µg/mL
MIC [9]: > 64 µg/mL
MBC [10]: > 256 µg/mL
MIC [11]: 64 µg/mL (≈ 114 µM)
MIC [13]: > 128 µg/mL
MIC [14]: > 64 µg/mL
MIC [15]: 64 µg/mL (≈ 114 µM)
MIC [16]: > 128 µg/mL
MIC [18]: > 64 µg/mL
MIC [20]: > 64 µg/mL
MIC [21]: 64 µg/mL (≈ 114 µM)
MIC [22]: > 128 µg/mL
Ratio [23]: <=4

O=C(O)CN1C(=O)/C(=C/c2ccc(/C=N/n3c(-c4ccc(F)cc4)n[nH]c3=S)cc2)SC1=S
MIC [1]: > 128 µg/mL
MIC [2]: > 128 µg/mL
MBC [3]: > 128 µg/mL
MIC [4]: 64 µg/mL (≈ 128 µM)
MIC [6]: > 64 µg/mL
MBC [8]: > 256 µg/mL
MIC [9]: > 64 µg/mL
MBC [10]: > 256 µg/mL
MBC [25]: > 256 µg/mL
MIC [11]: 64 µg/mL (≈ 128 µM)
MIC [13]: > 128 µg/mL
MIC [14]: > 64 µg/mL
MIC [15]: 32 µg/mL (≈ 64.1 µM)
MIC [16]: > 128 µg/mL
MIC [18]: > 64 µg/mL
MIC [20]: > 64 µg/mL
MIC [21]: 16 µg/mL (≈ 32 µM)
MIC [22]: > 128 µg/mL

O=C1NC(=S)S/C1=C\c1ccc(/C=N/n2c(-c3ccccc3)n[nH]c2=S)cc1
MIC [1]: > 128 µg/mL
MIC [2]: 32 µg/mL (≈ 75.6 µM)
MBC [3]: > 256 µg/mL
MIC [4]: 64 µg/mL (≈ 151 µM)
MBC [5]: 128 µg/mL (≈ 302 µM)
MIC [6]: 32 µg/mL (≈ 75.6 µM)
MBC [7]: > 256 µg/mL
MBC [8]: > 256 µg/mL
MIC [9]: 32 µg/mL (≈ 75.6 µM)
MBC [10]: > 256 µg/mL
MBC [25]: > 256 µg/mL
MIC [11]: 32 µg/mL (≈ 75.6 µM)
MBC [12]: > 128 µg/mL
MIC [13]: > 128 µg/mL
MIC [14]: 16 µg/mL (≈ 37.8 µM)
MIC [15]: 32 µg/mL (≈ 75.6 µM)
MIC [16]: > 128 µg/mL
MBC [17]: > 256 µg/mL
MIC [18]: 32 µg/mL (≈ 75.6 µM)
MIC [20]: > 64 µg/mL
MIC [21]: 32 µg/mL (≈ 75.6 µM)
MIC [22]: > 128 µg/mL
Ratio [23]: <=4
MBC [24]: > 256 µg/mL

O=C1NC(=S)S/C1=C\c1ccc(/C=N/n2c(-c3ccccc3Cl)n[nH]c2=S)cc1
MIC [1]: > 128 µg/mL
MIC [2]: 16 µg/mL (≈ 34.9 µM)
MBC [3]: > 128 µg/mL
MIC [4]: 64 µg/mL (≈ 140 µM)
MBC [5]: > 128 µg/mL
MIC [6]: 16 µg/mL (≈ 34.9 µM)
MBC [7]: > 128 µg/mL
MBC [8]: > 256 µg/mL
MIC [9]: 16 µg/mL (≈ 34.9 µM)
MBC [10]: > 128 µg/mL
MBC [25]: > 256 µg/mL
MIC [11]: 32 µg/mL (≈ 69.9 µM)
MBC [12]: > 128 µg/mL
MIC [13]: > 128 µg/mL
MIC [14]: 16 µg/mL (≈ 34.9 µM)
MIC [15]: 16 µg/mL (≈ 34.9 µM)
MIC [16]: > 128 µg/mL
MBC [17]: > 128 µg/mL
MIC [18]: 16 µg/mL (≈ 34.9 µM)
MIC [20]: > 64 µg/mL
MIC [21]: 16 µg/mL (≈ 34.9 µM)
MIC [22]: > 128 µg/mL
MBC [24]: > 256 µg/mL

O=C1NC(=S)S/C1=C\c1ccc(/C=N/n2c(-c3ccccc3Br)n[nH]c2=S)cc1
MIC [1]: > 128 µg/mL
MIC [2]: 16 µg/mL (≈ 31.8 µM)
MBC [3]: > 128 µg/mL
MIC [4]: 64 µg/mL (≈ 127 µM)
MBC [5]: > 128 µg/mL
MIC [6]: 16 µg/mL (≈ 31.8 µM)
MBC [7]: > 128 µg/mL
MBC [8]: 128 µg/mL (≈ 255 µM)
MIC [9]: 16 µg/mL (≈ 31.8 µM)
MBC [10]: > 128 µg/mL
MBC [25]: > 256 µg/mL
MIC [11]: 16 µg/mL (≈ 31.8 µM)
MBC [12]: > 128 µg/mL
MIC [13]: > 128 µg/mL
MIC [14]: 16 µg/mL (≈ 31.8 µM)
MIC [15]: 16 µg/mL (≈ 31.8 µM)
MIC [16]: > 128 µg/mL
MBC [17]: > 128 µg/mL
MIC [18]: 16 µg/mL (≈ 31.8 µM)
MIC [20]: > 64 µg/mL
MIC [21]: 16 µg/mL (≈ 31.8 µM)
MIC [22]: > 128 µg/mL
MBC [24]: > 128 µg/mL
